The target of assay [1] is T1, Acid ceramidase (Homo sapiens) (UniProt Q13510).
T1 sequence (whole entry): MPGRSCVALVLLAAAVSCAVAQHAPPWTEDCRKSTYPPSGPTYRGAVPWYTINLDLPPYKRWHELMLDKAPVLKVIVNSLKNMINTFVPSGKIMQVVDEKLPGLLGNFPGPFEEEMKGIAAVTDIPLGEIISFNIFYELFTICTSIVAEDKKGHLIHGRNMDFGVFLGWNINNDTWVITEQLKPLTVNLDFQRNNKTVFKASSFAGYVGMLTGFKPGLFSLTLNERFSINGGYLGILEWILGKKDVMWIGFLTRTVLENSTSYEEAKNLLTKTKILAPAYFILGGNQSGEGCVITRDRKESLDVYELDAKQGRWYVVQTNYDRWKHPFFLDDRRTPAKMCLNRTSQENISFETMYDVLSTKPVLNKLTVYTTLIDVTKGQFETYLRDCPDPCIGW
In words: Activity of human recombinant acid ceramidase expressed in baculovirus infected Sf9 cells assessed as hydrolysis at 80 uM after 150 mins by TLC-based fluorescence imaging in presence of DP-24a. In outline:
(§1)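 Inhibition runs used 30 µg/mL aCDase with inhibitor at 50 µM, in pH 4.5 sodium acetate buffer with 200 mM NaCl and 0.1% Triton X-100. Substrate set per compound at 80, 55 or 160 µM; DMSO <5%. Incubated 150 min at 37 °C, then extracted and run on TLC with fluorescence imaging. Activity expressed relative to an inhibitor-free control; mean ± SD of three experiments, with significance by p value.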

Assay [2] addresses T1, Acid ceramidase (Homo sapiens). In words: Activity of human recombinant acid ceramidase expressed in baculovirus infected Sf9 cells assessed as hydrolysis at 80 uM after 150 mins by TLC-based fluorescence imaging in presence of B-13. Summed up:
as §1

The target is the same in assay [3]. The assay is described as follows: Activity of human recombinant acid ceramidase expressed in baculovirus infected Sf9 cells assessed as hydrolysis at 20 uM after 150 mins by TLC-based fluorescence imaging. The arrangement: scale not given: the % may be the effect or the level left. In outline: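 Micellar assay with insect-cell-expressed human aCDase in 200 mM sodium acetate pH 4.5, 200 mM NaCl, 0.1% Triton X-100. Substrate at 20 µM final, 150 min at 37 °C. Quenched with chloroform/methanol 2:1, organic layer separated on silica TLC. Spots imaged at ex 550/em 600 nm (Nile Red) or ex 430/em 550 nm (NBD). Percent cleavage taken from cleaved/(cleaved+uncleaved) fluorescence; mean ± SD, n=3.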

For assay [4], the target named is Neutral ceramidase (Homo sapiens) (UniProt Q9NR71). The assay is described as follows: Activity of human recombinant neutral ceramidase assessed as hydrolysis at 20 uM after 60 mins by TLC-based fluorescence imaging. The arrangement: scale not given: the % may be the effect or the level left. Summed up:
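Recombinant human nCDase at 20 ng/mL final, with substrate at 20 µM final, in 200 mM sodium acetate pH 7.0, 200 mM NaCl, 0.1% Triton X-100. Incubated 60 min at 37 °C. Stopped with chloroform/methanol 2:1 and centrifuged 2 min at 10,000 rpm; organic layer run on TLC. Percent hydrolysis from imaged fluorescence of product versus substrate; mean ± SD, n=3.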

For a further assay, the system named is Tachypleus tridentatus. The assay is described as follows: Activity of japanese horseshoe crab acid ceramidase after 30 mins by TLC-based fluorescence imaging.
The target in assay [5] is T1, Acid ceramidase (Homo sapiens). In words: Activity of human recombinant acid ceramidase expressed in baculovirus infected Sf9 cells assessed as hydrolysis at 160 uM after 150 mins by TLC-based fluorescence imaging in presence of B-13. Summed up:
as §1

Assay [6] shares this target. The assay is described as follows: Activity of human recombinant acid ceramidase expressed in baculovirus infected Sf9 cells assessed as hydrolysis at 160 uM after 150 mins by TLC-based fluorescence imaging in presence of DP-24a. In outline: as §1
Assay [7] has the same target. In words: Activity of human recombinant acid ceramidase expressed in baculovirus infected Sf9 cells assessed as hydrolysis at 55 uM after 150 mins by TLC-based fluorescence imaging in presence of B-13. Summed up: as §1
Assay [8] has the same target. In words: Activity of human recombinant acid ceramidase expressed in baculovirus infected Sf9 cells assessed as hydrolysis at 55 uM after 150 mins by TLC-based fluorescence imaging in presence of DP-24a. In outline: as §1

Molecules are shown by their SMILES. Calls of active or inactive are those of the source. No cut-off for these calls is given here.

Sequence of Neutral ceramidase (Homo sapiens) (Q9NR71 whole entry): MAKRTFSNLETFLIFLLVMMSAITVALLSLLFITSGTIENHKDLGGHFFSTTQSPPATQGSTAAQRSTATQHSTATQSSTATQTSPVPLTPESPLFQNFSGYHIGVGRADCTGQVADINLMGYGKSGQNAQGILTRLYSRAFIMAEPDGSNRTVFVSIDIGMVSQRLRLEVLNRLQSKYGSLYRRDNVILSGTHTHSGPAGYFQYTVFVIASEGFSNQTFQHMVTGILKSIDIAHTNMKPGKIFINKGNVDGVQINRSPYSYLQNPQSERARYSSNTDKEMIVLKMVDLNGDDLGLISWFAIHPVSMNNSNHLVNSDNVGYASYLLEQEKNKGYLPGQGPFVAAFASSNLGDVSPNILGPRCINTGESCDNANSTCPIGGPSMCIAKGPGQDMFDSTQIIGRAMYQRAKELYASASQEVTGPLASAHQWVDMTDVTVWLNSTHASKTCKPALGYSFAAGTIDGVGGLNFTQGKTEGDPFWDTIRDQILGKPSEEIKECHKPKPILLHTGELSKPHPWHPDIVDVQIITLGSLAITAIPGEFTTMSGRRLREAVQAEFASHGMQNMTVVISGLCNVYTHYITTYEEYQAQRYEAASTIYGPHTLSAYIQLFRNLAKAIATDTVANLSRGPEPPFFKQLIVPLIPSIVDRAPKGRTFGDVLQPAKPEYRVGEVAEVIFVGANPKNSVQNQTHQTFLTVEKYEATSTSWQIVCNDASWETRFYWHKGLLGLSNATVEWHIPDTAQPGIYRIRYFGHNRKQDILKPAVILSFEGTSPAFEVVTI

Take `CCCCCCCCCCCCC/C=C/[C@@H](O)[C@H](CO)NC(=O)CCCCCCCCCCCOc1ccc2c(=O)cc3oc4cc(N(CC)CC)ccc4nc-3c2c1`: the result in assay [1] and in assay [2] was inactive. Further, the Activity in assay [3] was 6.1%; in assay [4] it was 3.3%.
In the case of `CCCCCCCCCCCCC/C=C/[C@@H](O)[C@H](CO)NC(=O)CCCCCCCCCCCNc1ccc([N+](=O)[O-])c2nonc12`, the outcome in assay [1] and in [2] was inactive. For the same molecule, the Km with Tachypleus tridentatus worked out at 59 µM. In addition, in the assay on Tachypleus tridentatus, the Vmax was 0.8 pmol/min. Besides, the Activity in [3] and in assay [4] was 9.9% throughout.
As to `CCCCCCCCCCCCCCCC(=O)N[C@@H](CO)[C@H](O)/C=C/CCCCCCCCCNc1ccc([N+](=O)[O-])c2nonc12`, the Activity was determined as 5.6% in assay [3] and 6.2% in assay [4]. Further, the result in assay [5] and in assay [6] was inactive.
Consider `CCCCCCCCCCCCCCCC(=O)N[C@@H](CO)[C@H](O)/C=C/CCCCCCCCCOc1ccc2c(=O)cc3oc4cc(N(CC)CC)ccc4nc-3c2c1`, for which the outcome in assay [7] and in assay [8] was inactive. Also, the results for the Activity in assay [3] and in assay [4] were 6.3% and 3.9%, respectively.
